ChEMBL document CHEMBL4325889, “Natural products hybrids: 3,5,4'-Trimethoxystilbene-5,6,7-trimethoxyflavone chimeric analogs as potential cytotoxic agents against diverse human cancer cells” (Eur J Med Chem, 2019)

Tests used:
Type in all cases: functional
HL-60(TB) = assay: Growth inhibition of human HL-60(TB) cells at 10 uM after 48 hrs by SRB assay relative to control; settings: HL-60, 48 h, read-out: GI
Outline: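 Run at NCI under its standard single-dose protocol against a leukemia cell panel. Cells were exposed to 10 µM; growth was read by sulforhodamine B staining of cellular protein and expressed as % growth inhibition versus untreated control. Values above 100% mean the cell population fell below the starting count (cytocidal). Each value is the average of duplicates.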

NCI/ADR-RES = assay: Growth inhibition of human NCI/ADR-RES cells at 10 uM after 48 hrs by SRB assay relative to control; settings: read-out: GI
Outline: (§1)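 Screened at the National Cancer Institute by the standard NCI protocol using the sulforhodamine B assay, which measures cellular protein. Single dose of 10 µM. Result is percent growth inhibition; values above 100% mean cell number fell below the initial population. Values are the average of duplicates.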

RXF 393 = assay: Growth inhibition of human RXF393 cells at 10 uM after 48 hrs by SRB assay relative to control; settings: RXF 393, 48 h, read-out: GI; outline: as §1
SF-295 = assay: Growth inhibition of human SF295 cells at 10 uM after 48 hrs by SRB assay relative to control; settings: SF-295, 48 h, read-out: GI; outline: as §1
MDA-MB-468 = assay: Growth inhibition of human MDA-MB-468 cells at 10 uM after 48 hrs by SRB assay relative to control; settings: MDA-MB-468, 48 h, read-out: GI; outline: as §1
K562 = assay: Growth inhibition of human K562 cells at 10 uM after 48 hrs by SRB assay relative to control; settings: K562, 48 h, read-out: GI; outline: as §1
SW-620 = assay: Growth inhibition of human SW620 cells at 10 uM after 48 hrs by SRB assay relative to control; settings: SW-620, 48 h, read-out: GI
Outline: (§2)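 NCI screen against its human cancer cell line panel by the standard NCI protocol, SRB protein stain. Single dose of 10 μM. Percent growth inhibition versus control; values above 100% mean the cell population fell below the starting number. Each value is the mean of duplicates.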

SR = assay: Growth inhibition of human SR cells at 10 uM after 48 hrs by SRB assay relative to control; settings: read-out: GI; outline: as §2
SNB-75 = assay: Growth inhibition of human SNB75 cells at 10 uM after 48 hrs by SRB assay relative to control; settings: SNB-75, 48 h, read-out: GI; outline: as §2
MOLT-4 = assay: Growth inhibition of human MOLT4 cells at 10 uM after 48 hrs by SRB assay relative to control; settings: MOLT-4, 48 h, read-out: GI; outline: as §1
SK-MEL-28 = assay: Growth inhibition of human SK-MEL-28 cells at 10 uM after 48 hrs by SRB assay relative to control; settings: SK-MEL-28, 48 h, read-out: GI; outline: as §1
OVCAR-4 = assay: Growth inhibition of human OVCAR4 cells at 10 uM after 48 hrs by SRB assay relative to control; settings: OVCAR-4, 48 h, read-out: GI; outline: as §1
NCI-H522 = assay: Growth inhibition of human NCI-H522 cells at 10 uM after 48 hrs by SRB assay relative to control; settings: NCI-H522, 48 h, read-out: GI; outline: as §1
OVCAR-3 = assay: Growth inhibition of human OVCAR3 cells at 10 uM after 48 hrs by SRB assay relative to control; settings: OVCAR-3, 48 h, read-out: GI; outline: as §1
LOX IMVI = assay: Growth inhibition of human LOXIMVI cells at 10 uM after 48 hrs by SRB assay relative to control; settings: read-out: GI; outline: as §1
BT-549 = assay: Growth inhibition of human BT549 cells at 10 uM after 48 hrs by SRB assay relative to control; settings: BT-549, 48 h, read-out: GI; outline: as §1
U-251 = assay: Growth inhibition of human U251 cells at 10 uM after 48 hrs by SRB assay relative to control; settings: U-251, 48 h, read-out: GI; outline: as §2
SF-539 = assay: Growth inhibition of human SF539 cells at 10 uM after 48 hrs by SRB assay relative to control; settings: SF-539, 48 h, read-out: GI; outline: as §1
SK-MEL-5 = assay: Growth inhibition of human SK-MEL-5 cells at 10 uM after 48 hrs by SRB assay relative to control; settings: SK-MEL-5, 48 h, read-out: GI; outline: as §1
CAKI-1 = assay: Growth inhibition of human Caki1 cells at 10 uM after 48 hrs by SRB assay relative to control; settings: CAKI-1, 48 h, read-out: GI; outline: as §1
CCRF-CEM = assay: Growth inhibition of human CCRF-CEM cells at 10 uM after 48 hrs by SRB assay relative to control; settings: read-out: GI; outline: as §1
IGROV-1 = assay: Growth inhibition of human IGROV1 cells at 10 uM after 48 hrs by SRB assay relative to control; settings: IGROV-1, 48 h, read-out: GI; outline: as §1
DU-145 = assay: Growth inhibition of human DU145 cells at 10 uM after 48 hrs by SRB assay relative to control; settings: DU-145, 48 h, read-out: GI; outline: as §1
NCI-H23 = assay: Growth inhibition of human NCI-H23 cells at 10 uM after 48 hrs by SRB assay relative to control; settings: NCI-H23, 48 h, read-out: GI; outline: as §1
OVCAR-5 = assay: Growth inhibition of human OVCAR5 cells at 10 uM after 48 hrs by SRB assay relative to control; settings: OVCAR-5, 48 h, read-out: GI; outline: as §1
Hs-578T = assay: Growth inhibition of human Hs 578T cells at 10 uM after 48 hrs by SRB assay relative to control; settings: read-out: GI; outline: as §1
HOP-92 = assay: Growth inhibition of human HOP92 cells at 10 uM after 48 hrs by SRB assay relative to control; settings: HOP-92, 48 h, read-out: GI; outline: as §1
HCC 2998 = assay: Growth inhibition of human HCC2998 cells at 10 uM after 48 hrs by SRB assay relative to control; settings: HCC 2998, 48 h, read-out: GI; outline: as §1
SK-MEL-2 = assay: Growth inhibition of human SK-MEL-2 cells at 10 uM after 48 hrs by SRB assay relative to control; settings: SK-MEL-2, 48 h, read-out: GI; outline: as §1
UACC-257 = assay: Growth inhibition of human UACC257 cells at 10 uM after 48 hrs by SRB assay relative to control; settings: UACC-257, 48 h, read-out: GI; outline: as §2
PC-3 = assay: Growth inhibition of human PC3 cells at 10 uM after 48 hrs by SRB assay relative to control; settings: PC-3, 48 h, read-out: GI; outline: as §1
MCF7 = assay: Growth inhibition of human MCF7 cells at 10 uM after 48 hrs by SRB assay relative to control; settings: MCF7, 48 h, read-out: GI; outline: as §1
RPMI-8226 = assay: Growth inhibition of human RPMI8226 cells at 10 uM after 48 hrs by SRB assay relative to control; settings: RPMI-8226, 48 h, read-out: GI; outline: as §1

SMILES: COc1ccc(NC(=O)c2cccc(-c3cc(=O)c4c(OC)c(OC)c(OC)cc4o3)c2)cc1
- inhibition of growth at 10 µM (HL-60(TB)): 21.2%
- inhibition of growth at 10 µM (NCI/ADR-RES): 47.2%
- inhibition of growth at 10 µM (RXF 393): 59.9%
- inhibition of growth at 10 µM (SF-295): 33.6%
- inhibition of growth at 10 µM (MDA-MB-468): 24.3%
- inhibition of growth at 10 µM (K562): 50.4%
- inhibition of growth at 10 µM (SW-620): 6.52%
- inhibition of growth at 10 µM (SR): 18.4%
- inhibition of growth at 10 µM (SNB-75): 19.7%
- inhibition of growth at 10 µM (MOLT-4): 36.8%
- inhibition of growth at 10 µM (SK-MEL-28): 28.7%
- inhibition of growth at 10 µM (OVCAR-4): 15.3%
- inhibition of growth at 10 µM (NCI-H522): 39%
- inhibition of growth at 10 µM (OVCAR-3): 54.3%
- inhibition of growth at 10 µM (LOX IMVI): 75.4%
- inhibition of growth at 10 µM (BT-549): 53.1%
- inhibition of growth at 10 µM (U-251): 13.9%
- inhibition of growth at 10 µM (SF-539): 27.7%
- inhibition of growth at 10 µM (SK-MEL-5): 59.1%
- inhibition of growth at 10 µM (CAKI-1): 63.7%
- inhibition of growth at 10 µM (CCRF-CEM): 50.7%
- inhibition of growth at 10 µM (IGROV-1): 38.7%
- inhibition of growth at 10 µM (DU-145): 26.3%
- inhibition of growth at 10 µM (NCI-H23): 28.7%
- inhibition of growth at 10 µM (OVCAR-5): 16.8%
- inhibition of growth at 10 µM (Hs-578T): 41.6%
- inhibition of growth at 10 µM (HOP-92): 52.7%
- inhibition of growth at 10 µM (HCC 2998): 26.3%
- inhibition of growth at 10 µM (SK-MEL-2): 15.3%
- inhibition of growth at 10 µM (UACC-257): -2.76%
- inhibition of growth at 10 µM (PC-3): 38.8%
- inhibition of growth at 10 µM (MCF7): 21.1%
- inhibition of growth at 10 µM (RPMI-8226): 87.5%

SMILES: COc1cc2oc(-c3cccc(C(=O)Nc4ccccc4)c3)cc(=O)c2c(OC)c1OC
- inhibition of growth at 10 µM (HL-60(TB)): 12.7%
- inhibition of growth at 10 µM (NCI/ADR-RES): 18.2%
- inhibition of growth at 10 µM (RXF 393): 24.9%
- inhibition of growth at 10 µM (SF-295): 4.34%
- inhibition of growth at 10 µM (MDA-MB-468): 9.98%
- inhibition of growth at 10 µM (K562): 29.6%
- inhibition of growth at 10 µM (SW-620): -0.72%
- inhibition of growth at 10 µM (SR): 35.9%
- inhibition of growth at 10 µM (SNB-75): 7.02%
- inhibition of growth at 10 µM (MOLT-4): 43.2%
- inhibition of growth at 10 µM (SK-MEL-28): 8.31%
- inhibition of growth at 10 µM (OVCAR-4): 1.91%
- inhibition of growth at 10 µM (NCI-H522): 21.9%
- inhibition of growth at 10 µM (OVCAR-3): 12.3%
- inhibition of growth at 10 µM (LOX IMVI): 33%
- inhibition of growth at 10 µM (BT-549): 24.2%
- inhibition of growth at 10 µM (U-251): 9.89%
- inhibition of growth at 10 µM (SF-539): 19.8%
- inhibition of growth at 10 µM (SK-MEL-5): 35.3%
- inhibition of growth at 10 µM (CAKI-1): 4.59%
- inhibition of growth at 10 µM (CCRF-CEM): 35.1%
- inhibition of growth at 10 µM (IGROV-1): 19.4%
- inhibition of growth at 10 µM (DU-145): 12.2%
- inhibition of growth at 10 µM (NCI-H23): 7.79%
- inhibition of growth at 10 µM (OVCAR-5): 16.2%
- inhibition of growth at 10 µM (Hs-578T): 8%
- inhibition of growth at 10 µM (HOP-92): 29.2%
- inhibition of growth at 10 µM (HCC 2998): 1.29%
- inhibition of growth at 10 µM (SK-MEL-2): 15.4%
- inhibition of growth at 10 µM (UACC-257): 5.48%
- inhibition of growth at 10 µM (PC-3): 29%
- inhibition of growth at 10 µM (MCF7): 7.49%
- inhibition of growth at 10 µM (RPMI-8226): 59.4%

SMILES: COc1ccccc1C(=O)Nc1cccc(-c2cc(=O)c3c(O)c(OC)c(OC)cc3o2)c1
- inhibition of growth at 10 µM (HL-60(TB)): 0.6%
- inhibition of growth at 10 µM (NCI/ADR-RES): 5.26%
- inhibition of growth at 10 µM (RXF 393): -12.1%
- inhibition of growth at 10 µM (SF-295): 6.16%
- inhibition of growth at 10 µM (MDA-MB-468): -22.9%
- inhibition of growth at 10 µM (K562): 15.5%
- inhibition of growth at 10 µM (SW-620): 10.5%
- inhibition of growth at 10 µM (SR): 16.5%
- inhibition of growth at 10 µM (SNB-75): 16.4%
- inhibition of growth at 10 µM (MOLT-4): 6.77%
- inhibition of growth at 10 µM (SK-MEL-28): -1.9%
- inhibition of growth at 10 µM (OVCAR-4): -5.24%
- inhibition of growth at 10 µM (NCI-H522): 41%
- inhibition of growth at 10 µM (OVCAR-3): -14.6%
- inhibition of growth at 10 µM (LOX IMVI): 4.4%
- inhibition of growth at 10 µM (BT-549): 25.1%
- inhibition of growth at 10 µM (U-251): 33.1%
- inhibition of growth at 10 µM (SF-539): 9.52%
- inhibition of growth at 10 µM (SK-MEL-5): 13.4%
- inhibition of growth at 10 µM (CAKI-1): 9.48%
- inhibition of growth at 10 µM (CCRF-CEM): 5.53%
- inhibition of growth at 10 µM (IGROV-1): 3.04%
- inhibition of growth at 10 µM (DU-145): -2.87%
- inhibition of growth at 10 µM (NCI-H23): 1.58%
- inhibition of growth at 10 µM (OVCAR-5): 5.27%
- inhibition of growth at 10 µM (Hs-578T): 11.4%
- inhibition of growth at 10 µM (HOP-92): 5.45%
- inhibition of growth at 10 µM (HCC 2998): -9.63%
- inhibition of growth at 10 µM (SK-MEL-2): 0.56%
- inhibition of growth at 10 µM (UACC-257): 31.9%
- inhibition of growth at 10 µM (PC-3): 10.3%
- inhibition of growth at 10 µM (MCF7): -1.88%
- inhibition of growth at 10 µM (RPMI-8226): 21.6%
